Many of the other results were omitted from the sample, so hits are more common in it than they were.
697 NFkB inh – inhibitors of the PMA/ionomycin-induced NF-kB reporter in 697 B cells. 697 B-cell NF-kB luciferase reporter, 16 h. inhibition, % at 4 µM. AID 435022. 330,000 tested, 0.33% active; in the data active = inhibition above about 35%
XBP1 UPR activ – activators of adaptive arm of unfolded protein response (XBP1) | activation, % at 20 µM | CHO-XBP1 luciferase reporter, IRE1-XBP1 UPR activation, luminescence; percent of tunicamycin response, DMSO as zero | 330,000 tested, 0.33% active;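 active = versus positive control, 20 µM dose yields 30% or more activation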
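Material: CHO cell line with stable XBP1 luciferase reporter; schedule: 16-18 h cell attachment at 37 °C, then 6 h compound exposure; signal: glow luminescence from Steady-Glo reagent; medium: serum-containing F12 medium, 10% FBS; benchmarks: tunicamycin 10 µg/mL and vehicle-only wells; read-out: percent activation relative to tunicamycin reference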
CHOP inh – blocks CHOP induction under ER stress; AID 2732; CHO-K1 CHOP-promoter luciferase, tunicamycin-induced, 15-18 h; 220,000 tested, 3.8% active; inhibition, % at 10 µM;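 active = compounds that reduced the stress-induced luciferase reporter signal by more than about 70% of percent inhibition, limit read from the data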
Jurkat NFkB inh – lowers PMA/ionomycin-induced NF-kB signal in Jurkat cells; AID 435003; 330,000 tested, 0.53% active; inhibition, % at 4 µM; PMA/ionomycin-induced NF-kB luciferase reporter, luminescence; in the data active = inhibition above about 50%
UPR CHOP act – apoptotic UPR (CHOP) activation. CHO-CHOP luciferase reporter, luminescence; percent of tunicamycin response over DMSO baseline. activation, % at 10 µM. 330,000 tested, 0.34% active. AID 449763;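 active = at 10 µM dose, activation of 40% or more, normalized to positive control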
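Evaluation: % reporter activation, DMSO baseline versus tunicamycin full activation; System: CHO-CHOP luciferase reporter cell line; Input: 500 cells/well; Incubation: 6 h compound treatment, 37 °C; Measured by: Steady-Glo luciferase luminescence; Dosing: one dose, 10 µM in 0.5% DMSO; Buffer or medium: F12 medium, 10% FBS; Benchmarks: positive tunicamycin 10 µg/mL, negative DMSO alone.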
A number is an active result.

How did Cc1cc(C(=O)OCC(=O)N2CC(=O)Nc3ccccc32)no1 do in these assays?
697 NFkB inh: inactive; XBP1 UPR activ: inactive; CHOP inh: inactive; Jurkat NFkB inh: inactive; UPR CHOP act: inactive

What do the screens show for `Cc1cc2c(n1-c1ccc(Br)cc1)CC(C)(C)CC2=O`?
697 NFkB inh: inactive; XBP1 UPR activ: inactive; CHOP inh: inactive; Jurkat NFkB inh: inactive; UPR CHOP act: inactive

What do the screens show for `N#Cc1c(N2CCCC2)ccc(Br)c1Cl`?
697 NFkB inh: inactive; XBP1 UPR activ: inactive; CHOP inh: inactive; Jurkat NFkB inh: inactive; UPR CHOP act: inactive

What do the screens show for `CCOc1ccc(-c2c(=O)n(OCc3ccc([N+](=O)[O-])cc3)c3ccccc3[n+]2[O-])cc1`?
697 NFkB inh: inactive; XBP1 UPR activ: 36; CHOP inh: inactive; Jurkat NFkB inh: inactive; UPR CHOP act: inactive

How did Cc1ccnc(NC(=O)c2cc3ccccc3oc2=O)c1 do in these assays?
697 NFkB inh: inactive; XBP1 UPR activ: inactive; CHOP inh: inactive; Jurkat NFkB inh: inactive; UPR CHOP act: inactive

What do the screens show for `CCn1c(CC(=O)Nc2ccc(C)c(Cl)c2)nnc1SCC(=O)Nc1nc(C)cs1`?
697 NFkB inh: inactive; XBP1 UPR activ: inactive; CHOP inh: 79; Jurkat NFkB inh: inactive; UPR CHOP act: inactive

What do the screens show for `COc1cc2c(cc1OC)C(c1cc(C)ccc1C)CC(=O)N2` (centres undefined)?
697 NFkB inh: inactive; XBP1 UPR activ: inactive; Jurkat NFkB inh: inactive; UPR CHOP act: inactive

How did Cc1ccc(OCC(=O)NCCc2c[nH]c3ccccc23)cc1 do in these assays?
697 NFkB inh: inactive; XBP1 UPR activ: inactive; CHOP inh: inactive; Jurkat NFkB inh: inactive; UPR CHOP act: inactive

How did Cn1c(NC(=O)c2ccccc2F)c(-c2cccs2)c(=O)c2ccccc21 do in these assays?
697 NFkB inh: inactive; XBP1 UPR activ: inactive; CHOP inh: inactive; Jurkat NFkB inh: inactive; UPR CHOP act: inactive

Results for Cc1cc(F)ccc1NC(=O)Cn1c(C)csc1=O ?
697 NFkB inh: inactive; XBP1 UPR activ: inactive; Jurkat NFkB inh: inactive; UPR CHOP act: inactive

Results for C/C(=N\NC(=O)COc1ccc(C(C)(C)C)cc1)c1ccc(OC(F)F)cc1 ?
697 NFkB inh: inactive; XBP1 UPR activ: inactive; CHOP inh: 94; Jurkat NFkB inh: inactive; UPR CHOP act: inactive

What do the screens show for `O=[N+]([O-])c1ccc(/C=N/n2cnc3ccccc32)s1`?
697 NFkB inh: inactive; XBP1 UPR activ: inactive; CHOP inh: 83; Jurkat NFkB inh: inactive; UPR CHOP act: inactive

Results for O=C(COC(=O)C1CC2C=CC1C2)Nc1ccc([N+](=O)[O-])cc1 (centres undefined) ?
697 NFkB inh: inactive; XBP1 UPR activ: inactive; Jurkat NFkB inh: inactive; UPR CHOP act: inactive

Results for Cc1sc2ncn3ncnc3c2c1C ?
697 NFkB inh: inactive; XBP1 UPR activ: inactive; CHOP inh: 90; Jurkat NFkB inh: inactive; UPR CHOP act: inactive

How did CC(=O)c1c(C)[nH]c(C(=O)OCC(=O)Nc2sc3c(c2C#N)CCC(C)C3)c1C (centres undefined) do in these assays?
697 NFkB inh: inactive; XBP1 UPR activ: inactive; CHOP inh: 94.3; Jurkat NFkB inh: inactive; UPR CHOP act: inactive

What do the screens show for `CCOC(=O)N1CCN(S(=O)(=O)c2ccc3[nH]c(=O)oc3c2)CC1`?
697 NFkB inh: inactive; XBP1 UPR activ: inactive; CHOP inh: inactive; Jurkat NFkB inh: inactive; UPR CHOP act: inactive

How did O=C(CNC(=O)c1ccco1)NCC(=O)OCC(=O)c1ccc(Cl)c([N+](=O)[O-])c1 do in these assays?
697 NFkB inh: inactive; XBP1 UPR activ: inactive; Jurkat NFkB inh: inactive; UPR CHOP act: inactive

What do the screens show for `C=CCn1c(C)nnc1SCC(=O)Nc1cc(S(=O)(=O)N2CCCC2)ccc1Cl`?
697 NFkB inh: inactive; XBP1 UPR activ: inactive; Jurkat NFkB inh: inactive; UPR CHOP act: inactive

What do the screens show for `CCOc1cc(C(=O)OCC(=O)Nc2cc(C)on2)ccc1OCC(C)C`?
697 NFkB inh: inactive; XBP1 UPR activ: inactive; CHOP inh: 94.0; Jurkat NFkB inh: inactive; UPR CHOP act: inactive

How did CCOC(=O)Cn1c2ccc(OC)cc2c2nc3ccccc3nc21 do in these assays?
697 NFkB inh: inactive; XBP1 UPR activ: inactive; CHOP inh: inactive; Jurkat NFkB inh: inactive; UPR CHOP act: inactive

How did Cc1cc(Nc2ccccc2)c2c([N+](=O)[O-])c(C)cc(C)c2n1 do in these assays?
697 NFkB inh: inactive; XBP1 UPR activ: inactive; CHOP inh: 92; Jurkat NFkB inh: inactive; UPR CHOP act: inactive
